Source: paper PMC11638873 (Molecular Therapy, 2024)
Several values for one entry are separate records, joined by “and”; a condition that tells them apart may be missing. Equal values may be shown once.

Key:
[1] = Biodistribution study after single oral dose in wild-type C57BL/6 mice; format: in vivo, mouse; details: 60 mg/kg single oral dose
[2] = system: premature termination codons (PTCs) / natural termination codons (NTCs); details: cited from earlier work
[3] = system: human liver microsomes (CYP, UGT); test: In vitro metabolism on human liver microsomes; format: in vitro ADME; details: for glucuronate metabolite detection after HLM incubation: with cofactors for UGT activity
Outline: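 Test compound (1 mM) incubated at 37 °C with pooled HLMs from 50 donors of both sexes (20 mg protein/mL). Buffer was 100 mM potassium phosphate or 100 mM Tris-HCl, pH 7.4, each with 20 mM NADPH. Reactions stopped with acetonitrile at 0, 5, 30 and 60 min; supernatant analysed by HPLC-MS. % remaining vs 0 min; mean ± SEM; one-way ANOVA vs time 0.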

[4] = system: CFTR (G542X nonsense mutation); format: in vivo, mouse; details: 60 mg/kg daily oral, 15 days
Outline: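 G542X homozygous mice (n = 5, genotyped by allele-specific PCR) gavaged daily from P21 for 15 days; 3 WT and 3 mutant mice given water as vehicle. Lung RNA (20–25 mg tissue) for real-time RT-PCR. Lung protein (40 mg tissue, RIPA plus 1% protease inhibitors, Bradford) for western blot, normalized to tubulin and negative control. Triplicate per mouse; mean ± SEM; two-way ANOVA vs untreated mutant.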

[5] = cited from earlier work
[6] = format: in vivo, mouse; details: 60 mg/kg daily oral
Outline: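 Homozygous G542X mice were dosed orally once daily from P21 for 15 days. Controls were 3 WT and 3 mutant mice given water. Afterwards, isolated tissues from each group were stained with hematoxylin and eosin to check for tissue damage.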

metabolic consumption after HLM incubation ([3]; after 60 min, HLM condition not specified)	Structure (SMILES)	last detection in lungs [1]	concentration in kidneys (individual mice) ([1]; 45 min, found in two mice)	concentration in pancreas ([1]; 45 min to 2 h)	average plasma concentration ([1]; 24 h)	specificity for PTCs [2]	metabolic stability in HLM compared to PTC124 ([3]; CYP, UGT and other liver microsome enzymes)	consumption after HLM incubation ([3]; after 60 min, CYP-DPBS condition)	consumption after HLM incubation ([3]; after 60 min, CYP-Tris condition)	consumption after HLM incubation ([3]; after 60 min, CYP/UGT-DPBS condition)	consumption after HLM incubation ([3]; after 60 min, CYP/UGT-Tris condition)	glucuronate metabolite detection after HLM incubation [3]	lung CFTR mRNA expression (real-time RT-PCR) ([4]; CFTR G542X/G542X mice, vs untreated mutant)	CFTR detection in lung sections (IHC), apical membranes of pulmonary ducts ([4]; mouse M2)	tolerability in vivo [5]	tissue damage after chronic administration (H&E staining) ([6]; 15 days)	tolerability of oral treatment for 2 weeks ([6]; CFTR G542X/G542X mice)
–	CC(=O)Nc1noc(C)n1 [NV848, N-(5-methyl-1,2,4-oxadiazol-3-yl)acetamide]	2 h	145 ng/g and 794 ng/g	stable concentrations from 45 min to 2 h	0.06 g/mL	specificity for PTCs without interfering with NTCs	higher metabolic stability compared to PTC124	14.62%	5.27%	5.65%	13.04%	no glucuronate metabolites were detected	increase in CFTR mRNA expression	intensity similar to CFTR^WT	good tolerability in vivo	no signs of tissue damage	well tolerated in mice and did not cause toxicity
46.25%	O=C(O)c1cccc(-c2noc(-c3ccccc3F)n2)c1 [PTC124, reference compound]	–	–	–	–	–	–	–	–	–	–	glucuronate derivative was the primary metabolite detected	–	–	–	–	–
